Published values of several laboratories.
Lines come from different studies, so protocols differ.
pH: 7.4

Structure (SMILES) | test | test system | setting | measurement | result
c1cc(-c2ccc3ncnc(Nc4ncco4)c3c2)cc(N2C[C@H]3C[C@@H]2CO3)c1 | shake flask | aqueous buffer | – | logD | 3.5
CCCCCc1cn([C@H]2[C@H]([C@H](O)[C@H](O)CO)OC(C(=O)O)=C[C@@H]2O)nn1 | shake flask | aqueous buffer | 2 h | logD | -0.3
O=C1NC2(CCC2)C(=O)N1c1ccc(F)c(C(F)(F)F)c1 | HPLC | – | – | chromatographic logD | 3
COc1cc(C(=O)c2nc(-c3cccc4[nH]ccc34)c[nH]2)cc(OC)c1OC | – | – | – | logD | 3.69
Cc1ccc2[nH]c(=S)n(Cc3cccnc3)c(=O)c2c1 | shake flask | aqueous buffer | – | logD | 2.88
CCCCCC(=O)N[C@H]1[C@H]([C@H](O)[C@H](O)CO)OC(C(=O)O)=C[C@@H]1O | shake flask | aqueous buffer | 2 h | logD | -0.92
CC1(C)NC(=O)N(c2ccc(F)c(C(F)(F)F)c2F)C1=O | HPLC | – | – | chromatographic logD | 2.7
O=c1c2cc(Cl)ccc2[nH]c(=S)n1Cc1cccnc1 | shake flask | aqueous buffer | – | logD | 3.16
